Experimental data reported in publication PMC4010123 (Neuron, 2014).
Entries after “also recorded” stand apart in the source; their conditions may differ.

What was measured:
total NR2B = test: Total NR2B levels in hippocampal slices; format: cell-based, mouse; conditions: acute hippocampal slices, NMDA 50 or 100 μM, 15 min
Outline: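 Acute mouse hippocampal slices were exposed to NMDA (50 or 100 μM, 15 min) in Mg2+-free Krebs buffer. Lysates were prepared with protease and phosphatase inhibitors and immunoblotted for total NR2B.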

[1] = system: Ser1116 of NR2B phosphorylated by Cdk5; test: P-S1116 NR2B in acute hippocampal slices; format: cell-based, mouse
NR2B [2] = conditions: infusion into dorsal hippocampus; ref Zhang et al., 2008; cited from earlier work
[3] = system: hippocampal CA3-CA1 pathway (fEPSP); test: Extracellular field recordings, CA3-CA1 fEPSP slope in hippocampal slices; format: cell-based, mouse; conditions: for fEPSP slope, effect of NR2B siP in presence of Ro 25–6981: Ro 25–6981 3 μM, added 10 min before Pen siP (2 μM, 30 min)
Outline: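 Hippocampal slices were used; wild-type slices came from 3-month-old C57BL/6 mice. CA1 fEPSPs were evoked by bipolar Schaffer collateral stimulation (0.1 ms pulses at 0.033 Hz) at the intensity giving 50% of maximal slope. After a stable baseline, Pen-tagged test or control peptide was perfused for 30 min. Where used, Ro 25–6981 (3 μM) perfusion began 10 min before peptide. Read-out: percent change from baseline fEPSP slope.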

[4] = system: NMDAR / NR2B component of NMDAR-EPSC; test: Whole-cell voltage-clamp NMDAR-EPSC, CA1 pyramidal neurons in hippocampal slices; format: cell-based, mouse
Outline: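 Acute mouse hippocampal slices were pretreated with vehicle or Cdk5 inhibitor. Whole-cell voltage-clamp recordings of synaptically evoked NMDAR-EPSCs were made from CA1 pyramidal neurons, first without and then with the NR2B blocker ifenprodil. The ifenprodil-sensitive part was taken as the NR2B component; decay kinetics were also measured.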

NR2B or Cdk5 = test: NR2B and Cdk5 expression levels in hippocampal slices; format: cell-based, mouse; conditions: NR2B siP
Outline: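 Mouse hippocampal slices treated in Mg2+-free Krebs buffer with the test peptide (0–100 μM, 0–180 min) or a scrambled control peptide. NR2B–Cdk5 association was assessed by co-immunoprecipitation using 4 pooled slices per sample. NR2B and Cdk5 levels were immunoblotted, with loading shown.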

[5] = system: Cdk5 (substrate inhibitor-1); test: In vitro phosphorylation of inhibitor-1 by Cdk5; format: biochemical; conditions: Figure S3A
[6] = system: Cdk5 (substrate recombinant NR2B, Ser1116); test: In vitro phosphorylation of Ser1116 NR2B by Cdk5; format: biochemical; conditions: immunoblot
NR2B [7] = test: Cell surface biotinylation of NR2B in hippocampal slices; format: cell-based, mouse; conditions: n = 4
[8] = system: Cdk5-NR2B protein-protein interaction; test: Co-immunoprecipitation of Cdk5 and NR2B from hippocampal slices; format: cell-based, mouse; conditions: 4 pooled slices per sample
Outline: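 Acute mouse hippocampal slices were treated in Mg2+-free Krebs buffer with test peptide, scrambled peptide or Cdk5 inhibitor. Four slices were pooled per sample for NR2B–Cdk5 co-immunoprecipitation and immunoblotting, with Cdk5 input shown.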

Ser1116 of NR2B [9] = test: P-S1116 NR2B in CA1 after siP infusion and fear conditioning; format: in vivo; conditions: NR2B siP infusion (Figure S5A)
Outline: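 Test peptide or control peptide was infused into dorsal hippocampus before fear conditioning. Animals were killed 1 h after training, and CA1 lysates were prepared with protease and phosphatase inhibitors. P-S1116 and total NR2B were measured by quantitative immunoblot and reported as the P-S1116/total NR2B ratio. Data are mean ± SEM.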

Sprague-Dawley rats = test: Fear conditioning in rats, chronic infusion into dorsal hippocampus; format: in vivo, rat; conditions: for conditioned fear response at 96 h: extinction trial, both groups (siP and scrambled) (Figure S4E)
Outline: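 Two-month-old Sprague-Dawley rats received continuous bilateral dorsal hippocampal infusion by mini-osmotic pump, starting 24 h before training. Training: 2 min exploration, then a 30 s tone (90 dB, 10 kHz) co-terminating with a foot shock (2 s, 0.7 mA); 2 min more in the box. Context tests: 5 min at 24, 48, 72 and 96 h. Tone recall at 27 h in a novel vanilla context (3 min, then 3 min tone). Freezing was time-sampled every 5 s, blind. After extinction and pump expiry, rats were retrained (0.7 mA) and context-tested 24 h later.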

NR2B [10] = test: NR2B cell surface expression in siP-infused hippocampal area CA1; format: in vivo; conditions: rat CA1, NR2B siP vs scramble control; 4 pooled tissue punches
Outline: (§1)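 Sprague-Dawley rats received continuous bilateral dorsal hippocampal infusion of test or scrambled peptide by osmotic pump. Epifluorescent CA1 tissue punches were immunoblotted, with protease and phosphatase inhibitors present. P-S1116 was expressed as the P-S1116/total NR2B ratio. Cell surface NR2B was measured from 4 pooled punches per condition.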

mice = test: Fear conditioning in mice, acute infusion into dorsal hippocampus; format: in vivo, mouse
[11] = system: Thr75 DARPP-32 (Cdk5 substrate); test: phospho-Thr75 DARPP-32 in acute brain slices; format: cell-based, mouse; conditions: acute striatal slices, NR2B siP (Figure S3C and D)
Outline: (§2)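 Acute mouse striatal slices were treated in Mg2+-free Krebs buffer with polyarginine (R7)-tagged test peptide (0–100 μM, 0–180 min). Lysates were prepared with protease and phosphatase inhibitors and immunoblotted. For NR2B, P-S1116 was expressed as the P-S1116/total NR2B ratio; for DARPP-32, phospho-Thr75 was probed with total DARPP-32.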

NMDAR/AMPAR EPSC = test: NMDA/AMPA EPSC ratio in cortical slices; format: cell-based; conditions: cortical slices (pyramidal neurons), NR2B siP vs scrambled control; n = 12–16
NR2B-Cdk5 interaction = test: Pull-down of Cdk5 by recombinant GST-tagged NR2B in vitro; format: binding; conditions: n = 3
[12] = system: Ser1116 of NR2B phosphorylated by Cdk5; test: P-S1116 NR2B in acute striatal slices; format: cell-based; conditions: acute mouse striatal slices, NR2B siP (Figure S3C and D)
Outline: as §2

[13] = system: NR2B component of NMDAR EPSC; test: Ifenprodil-sensitive NR2B component of NMDAR EPSC in slices; format: cell-based; conditions: slices incubated with NR2B siP vs scramble control; n = 6–7
rats = test: Nociception, pain threshold and motor reflexes; format: in vivo, rat; conditions: chronic infusion (Figure S4B and C)
Outline: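 Rats received continuous bilateral infusion of the test peptide or a scrambled control into dorsal hippocampus by mini-osmotic pump, starting 24 h before fear conditioning. Nociception was scored as the foot-shock threshold that elicits flinching, jumping and vocalizing in the conditioning box; a tail flick test was also used. Scoring was blind. Data are mean ± SEM.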

Ser1116 of NR2B [14] = test: P-S1116 in siP-infused hippocampal area CA1; format: in vivo; conditions: rat CA1, NR2B siP vs scramble control; n = 4
Outline: as §1

GFP-NR2B = test: Cell surface GFP-NR2B in dendrites of cultured hippocampal neurons; format: cell-based, rat; conditions: NR2B siP 2 μM, 30 min, vs control peptide (S1116A); n = 49–64 cells
[15] = slices from Cdk5 cKO mice, NR2B siP 2 μM, 30 min, n = 3

Compound: CN[C@H](CC(=O)O)C(=O)O [NMDA, N-methyl-D-aspartate]
- total NR2B levels (total NR2B): reduced total NR2B levels
- P-S1116 normalized to total NR2B ([1]; acute hippocampal slices, NMDA 50 or 100 μM, 15 min, n = 4): dose-dependently attenuated P-S1116

Compound: C[C@@H](CN1CCC(Cc2ccccc2)CC1)[C@@H](O)c1ccc(O)cc1 [Ro25–6981]
- contextual fear learning (NR2B [2]): impair contextual fear learning
- locomotor or anxiety-related behavior (NR2B [2]): but not locomotor or anxiety-related behavior
- fEPSP slope, effect of NR2B siP in presence of Ro 25–6981 ([3]; n = 3): blocked

Compound: CC(C(O)c1ccc(O)cc1)N1CCC(Cc2ccccc2)CC1 (stereo not shown) [ifenprodil]
- contextual fear learning (NR2B [2]): impair contextual fear learning
- locomotor or anxiety-related behavior (NR2B [2]): but not locomotor or anxiety-related behavior
- reduction of NMDAR-EPSC by ifenprodil in control slices ([4]; controls (vehicle), n = 6–7): 20%
- reduction of NMDAR-EPSC by ifenprodil in CP681301-treated slices ([4]; slices treated with CP681301, n = 6–7): 33%

Compound: C=C1[C@@H](O)[C@@H]2O[C@]3(CC[C@H](/C=C/[C@@H](C)[C@@H]4CC(C)=C[C@@]5(O[C@H](C[C@@](C)(O)C(=O)O)CC[C@H]5O)O4)O3)CC[C@H]2O[C@@H]1[C@@H](O)C[C@H](C)[C@H]1O[C@@]2(CCCCO2)CC[C@H]1C [okadaic acid]
- ability of NMDA to reduce P-S1116 in presence of okadaic acid ([1]; hippocampal slices, PP2A/PP1 inhibitor okadaic acid + NMDA (Figure S2C)): attenuated

Compound: RRPPRSPDHKRYFRDKE [NR2B siP]
- levels of NR2B or Cdk5 expression (NR2B or Cdk5): did not alter levels of NR2B or Cdk5 expression
- in vitro phosphorylation of inhibitor-1 [5]: did not inhibit
- in vitro phosphorylation of Ser1116 NR2B by Cdk5 [6]: dose-dependently inhibits
- NR2B cell surface levels, increase, siP (NR2B [7]; NR2B siP 1 h, 100 μM): 3.3 fold
- NR2B cell surface levels (NR2B [7]; NR2B siP or Scramble 1 h, 100 μM, or CP681301 1 h, 50 μM): increased
- Cdk5-NR2B co-immunoprecipitation / interaction [8]: disrupts NR2B-Cdk5 interaction; also recorded: effectively blocked subsequent co-immunoprecipitation of Cdk5 and NR2B
- fEPSP slope, effect of NR2B siP in presence of Ro 25–6981 ([3]; n = 3): did not show a significant effect
- fEPSP slope, steady state after washout, relative to control treated slices ([3]; hippocampal slices, after washout of NR2B siP (Pen siP), vs control peptide): 1.6 fold
- fEPSP slope in Cdk5 cKO, effect [3, 15]: almost absent in Cdk5 cKO mice
- fEPSP slope in Cdk5 cKO, increase [3, 15]: 1.2 fold
- P-S1116 NR2B in CA1 one hour post-training (Ser1116 of NR2B [9]): decreased P-S1116 NR2B in CA1 one hour post-training
- contextual memory enhancement during extinction trials (Sprague-Dawley rats; rats, 48 and 72 h after initial training (Figure S4D and E)): contextual memory enhancement persisted
- tone-induced freezing (Sprague-Dawley rats; rats, chronic infusion, 27 h after conditioning): no effect
- conditioned fear response at 96 h (Sprague-Dawley rats; rats): extinguished by 96 h for both groups
- contextual fear memory 24 h after re-training (Sprague-Dawley rats; rats, re-trained after extinction and expiration of pump (Figure S4F)): increased
- contextual fear memory (Sprague-Dawley rats; two-month-old rats, chronic infusion, n = 20): improved contextual fear memory
- NR2B cell surface expression (NR2B [10]): increases NR2B cell surface expression
- freezing levels in context test, acute compared with chronic infusion (mice; 3 month-old mice, acute infusion): comparable to the levels observed with chronic infusion
- freezing in the tone test (mice; 3 month-old mice, acute infusion 90 min prior to conditioning, n = 6–10): not freezing to tone; also recorded: did not reveal any significant changes
- contextual fear memory, increase, aged mice (mice; 14 month-old mice, acute infusion 90 min prior to training, vs control peptide or non-infused cannulated controls (Figure S5B)): 1.7 fold
- phosphorylation state of Thr75 DARPP-32 [11]: no effect
- NMDA/AMPA EPSC ratio, increase (NMDAR/AMPAR EPSC): 1.8 fold
- block of pull-down of Cdk5 by GST-tagged NR2B (NR2B-Cdk5 interaction): most potently blocked the pull-down of Cdk5; also recorded: dose-dependently disrupts NR2B-Cdk5 binding in vitro
- P-S1116 in striatal slices [12]: time-dependently reduced P-S1116
- ifenprodil-sensitive NR2B component of NMDAR EPSC, increase [13]: 1.5 fold
- nociception, pain threshold, or motor reflexes (rats): neither NR2B siP, nor scrambled control affected nociception, pain threshold, or motor reflexes
- P-S1116 in infused region (Ser1116 of NR2B [14]): reduces P-S1116
- cell surface GFP-NR2B levels, increase, siP (GFP-NR2B): 1.5 fold

Compound: RRRSYFHKEDRPPRDK [scrambled, reference compound]
- in vitro phosphorylation of Ser1116 NR2B by Cdk5 [6]: did not attenuate Ser1116 phosphorylation in vitro
- in vitro phosphorylation of Ser1116 NR2B by Cdk5 ([6]; listed as scramble): no effect
- Cdk5-NR2B co-immunoprecipitation / interaction [8]: did not affect Cdk5-NR2B interactions
- conditioned fear response at 96 h (Sprague-Dawley rats; rats): extinguished by 96 h for both groups
- nociception, pain threshold, or motor reflexes (rats): neither NR2B siP, nor scrambled control affected nociception, pain threshold, or motor reflexes
